Test results from ChEMBL document CHEMBL1140053, “Discovery of antimycobacterial spiro-piperidin-4-ones: an atom economic, stereoselective synthesis, and biological intervention” (J Med Chem, 2008).
Converted amounts (≈) assume the structure as drawn.

Tested on: Mycobacterium tuberculosis
Assay: Antimycobacterial activity against multidrug-resistant Mycobacterium tuberculosis by agar dilution method
Format: functional
Outline: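 Clinical MDR isolate resistant to isoniazid, rifampicin, ethambutol and ofloxacin. Agar dilution in Middlebrook 7H11 agar with OADC, pH 7.40, NCCLS-like method, run in duplicate. MIC is the lowest concentration giving complete inhibition of growth.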

Question: How did the MIC turn out when `COc1ccccc1/C=C1\CN(C)C[C@@]2(C1=O)[C@@H](c1ccccc1OC)[C@@H]1CCCN1[C@@]21C(=O)Nc2ccccc21` (racemic) was run?
Answer: 0.71 µg/mL (≈ 1.29 µM)

Question: How did the MIC turn out when `CN1C/C(=C\c2cccs2)C(=O)[C@]2(C1)[C@@H](c1cccs1)CN(C)[C@@]21C(=O)Nc2ccccc21` (racemic) was run?
Answer: 3.28 µg/mL (≈ 6.9 µM)

Question: `CN1C/C(=C\c2cccs2)C(=O)[C@]2(C1)[C@@H](c1cccs1)[C@@H]1CCCN1[C@@]21C(=O)Nc2ccccc21` (racemic) was tested. Which MIC did it give?
Answer: 0.38 µg/mL (≈ 0.757 µM)

Question: With `CN1C/C(=C\c2ccccc2Cl)C(=O)[C@]2(C1)[C@@H](c1ccccc1Cl)CN(C)[C@@]21C(=O)Nc2ccccc21` (racemic) as the compound, how does the MIC read?
Answer: 0.08 µg/mL (≈ 0.15 µM)

Question: For `CN1C/C(=C\c2ccc(F)cc2)C(=O)[C@]2(C1)[C@@H](c1ccc(F)cc1)[C@H](c1ccccc1)N[C@@]21C(=O)Nc2ccccc21` (racemic), which MIC is on record?
Answer: 0.16 µg/mL (≈ 0.285 µM)

Question: `CN1C/C(=C\c2cccc(F)c2)C(=O)[C@]2(C1)[C@@H](c1cccc(F)c1)CN(C)[C@@]21C(=O)Nc2ccccc21` (racemic) was tested. Which MIC did it give?
Answer: 1.56 µg/mL (≈ 3.12 µM)

Question: `CN1C/C(=C\c2ccccc2Cl)C(=O)[C@]2(C1)[C@@H](c1ccccc1Cl)[C@@H]1CCCN1[C@@]21C(=O)Nc2ccccc21` (racemic) was tested. Which MIC did it give?
Answer: 0.71 µg/mL (≈ 1.27 µM)

Question: Which MIC does the source give for `CN1C/C(=C\c2ccc(Cl)cc2Cl)C(=O)[C@]2(C1)[C@@H](c1ccc(Cl)cc1Cl)CN(C)[C@@]21C(=O)Nc2ccccc21` (racemic) here?
Answer: 2.59 µg/mL (≈ 4.31 µM)

Question: For `CN1C/C(=C\c2ccccc2)C(=O)[C@]2(C1)[C@@H](c1ccccc1)[C@H](c1ccccc1)N[C@@]21C(=O)Nc2ccccc21` (racemic), which MIC is on record?
Answer: 1.49 µg/mL (≈ 2.83 µM)

Question: With `Cc1ccc(/C=C2\CN(C)C[C@@]3(C2=O)[C@@H](c2ccc(C)cc2)[C@H](c2ccccc2)N[C@@]32C(=O)Nc3ccccc32)cc1` (racemic) as the compound, how does the MIC read?
Answer: 1.41 µg/mL (≈ 2.55 µM)

Question: For `COc1ccc(/C=C2\CN(C)C[C@@]3(C2=O)[C@@H](c2ccc(OC)cc2)[C@H](c2ccccc2)N[C@@]32C(=O)Nc3ccccc32)cc1` (racemic), which MIC is on record?
Answer: 0.67 µg/mL (≈ 1.14 µM)

Question: For `CN1C/C(=C\c2ccc(Cl)cc2Cl)C(=O)[C@]2(C1)[C@@H](c1ccc(Cl)cc1Cl)[C@H](c1ccccc1)N[C@@]21C(=O)Nc2ccccc21` (racemic), which MIC is on record?
Answer: 2.35 µg/mL (≈ 3.54 µM)

Question: For `COc1ccccc1/C=C1\CN(C)C[C@@]2(C1=O)[C@@H](c1ccccc1OC)[C@H](c1ccccc1)N[C@@]21C(=O)Nc2ccccc21` (racemic), which MIC is on record?
Answer: 2.67 µg/mL (≈ 4.56 µM)

Question: How did the MIC turn out when `CN1C/C(=C\c2ccccc2Cl)C(=O)[C@]2(C1)[C@@H](c1ccccc1Cl)[C@H](c1ccccc1)N[C@@]21C(=O)Nc2ccccc21` (racemic) was run?
Answer: 5.27 µg/mL (≈ 8.86 µM)

Question: `CN1C/C(=C\c2cccc3ccccc23)C(=O)[C@]2(C1)[C@@H](c1cccc3ccccc13)[C@@H]1CCCN1[C@@]21C(=O)Nc2ccccc21` (racemic) was tested. Which MIC did it give?
Answer: 5.31 µg/mL (≈ 9 µM)

Question: `Cc1ccccc1/C=C1\CN(C)C[C@@]2(C1=O)[C@@H](c1ccccc1C)[C@H](c1ccccc1)N[C@@]21C(=O)Nc2ccccc21` (racemic) was tested. Which MIC did it give?
Answer: 2.82 µg/mL (≈ 5.09 µM)

Question: Which MIC does the source give for `COc1ccc(/C=C2\CN(C)C[C@@]3(C2=O)[C@@H](c2ccc(OC)cc2)CN(C)[C@@]32C(=O)Nc3ccccc32)cc1` (racemic) here?
Answer: 0.36 µg/mL (≈ 0.688 µM)

Question: How did the MIC turn out when `COc1ccccc1/C=C1\CN(C)C[C@@]2(C1=O)[C@@H](c1ccccc1OC)CN(C)[C@@]21C(=O)Nc2ccccc21` (racemic) was run?
Answer: 1.49 µg/mL (≈ 2.85 µM)

Question: How did the MIC turn out when `CN1C/C(=C\c2ccc(F)cc2)C(=O)[C@]2(C1)[C@@H](c1ccc(F)cc1)[C@@H]1CCCN1[C@@]21C(=O)Nc2ccccc21` (racemic) was run?
Answer: 2.97 µg/mL (≈ 5.65 µM)

Question: `CN1C/C(=C\c2ccco2)C(=O)[C@]2(C1)[C@@H](c1ccco1)CN(C)[C@@]21C(=O)Nc2ccccc21` (racemic) was tested. Which MIC did it give?
Answer: 3.52 µg/mL (≈ 7.94 µM)

Question: For `Cc1ccccc1/C=C1\CN(C)C[C@@]2(C1=O)[C@@H](c1ccccc1C)CN(C)[C@@]21C(=O)Nc2ccccc21` (racemic), which MIC is on record?
Answer: 0.39 µg/mL (≈ 0.793 µM)

Question: Which MIC does the source give for `NNC(=O)c1ccncc1` [ISONIAZID] here?
Answer: 45.6 µg/mL (≈ 332 µM)
